Screening results (PubChem)
Shown are actives, neighbours in structure and some others; about 1.9% of the full set was active somewhere.
MBD2 inh – inhibitors of MBD2 binding to methylated DNA, primary screen, biochemical, TR-FRET, DNA-binding domain, human | MBD2 binding to methylated oligonucleotide | Methyl-CpG-binding domain protein 2 (Homo sapiens), Q9UBB5 | inhibition, % at 4.4 µM | 370,000 compounds, 0.31% hits; in the data active = inhibition above about 13%
LEDGF integ inh – blockers of LEDGF/p75-dependent integrase strand transfer – biochemical, TR-FRET, high throughput, primary screen; HIV-1 integrase (with human LEDGF/p75); TR-FRET IN-LEDGF/p75 DNA integration, Eu/Cy5; inhibition, % at 3.7 µM; 370,000 compounds, 0.64% hits; AID 743269, 2014;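 active = inhibition above the screen-wide mean plus 3 SD, cut at about 13% in these data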;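 note: signal is the Cy5 over europium emission ratio at 671 and 618 nm; 0% = plate median of compound wells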
UHRF1 binding – UHRF1 methylated DNA binding inhibitors, primary screen, counter-screen for MBD2 inhibitor project, biochemical, TR-FRET, human UHRF1, single concentration; 370,000 compounds, 0.75% hits; AID 687016, 2013; E3 ubiquitin-protein ligase UHRF1 (Homo sapiens), Q96T88; UHRF1 binding to methylated oligo; inhibition, % at 4.4 µM; in the data active = inhibition above about 21%;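 note: UHRF1 SRA domain binding a hemimethylated CpG hairpin DNA probe; 0% = median of test compound wells and 100% = reference inhibitor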
Rin1-Abl PPI inh – inhibitors of Rin1-Abl protein binding, primary screen, biochemical, TR-FRET; 360,000 compounds, 0.4% hits; Tyrosine-protein kinase ABL1 (Homo sapiens) + Ras and Rab interactor 1 (Homo sapiens), …; inhibition, % at 7.35 µM; AID 588664, 2011; in the data active = inhibition above about 5%, passing the limit was not always enough
TDP2 absorb – human TDP2 enzyme inhibitors, primary screen, biochemical, epi absorbance, recombinant enzyme | Tyrosyl-DNA phosphodiesterase 2 (Homo sapiens), O95551 | T5PNP hydrolysis, p-nitrophenol absorbance 415 nm | inhibition, % at 12.8 µM | 370,000 compounds, 0.34% hits;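 active = inhibition above the mean of all tested compounds plus 3 SD, set per campaign, cut at about 25% in these data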;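 note: 0% = DMSO with enzyme and 100% = buffer with substrate but no TDP2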
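Incubation: 2 h at 37 °C; Test system: recombinant human TDP2; Quantity: enzyme 120 nM; Read-out basis: percent inhibition; Medium: 50 mM Tris-HCl pH 7.5 with Mg2+, KCl, DTT, BSA; Repeats: single replicate; Compound: 12.8 µM single point, 1% DMSO; Signal: epi absorbance; Reagent: 5 mM T5PNP chromogenic substrate; Benchmarks: no-enzyme high, DMSO-plus-enzyme low.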
An asterisk follows results filed as active; · = no result shown.

SMILES | MBD2 inh | LEDGF integ inh | UHRF1 binding | Rin1-Abl PPI inh | TDP2 absorb
Cn1c(SCC(=O)Nc2sccc2C#N)nnc1-c1ccccc1 | -2 | 1 | 2 | -1 | -6
Cc1ccc(S(=O)(=O)N(C)C)cc1NC(=O)COC(=O)/C=C/c1ccc(F)cc1 | -1 | 4 | 35* | 1 | -14
COc1cc(C(=O)Oc2c(OC)cc(C(=S)N3CCOCC3)cc2OC)cc(OC)c1OC | 2 | -3 | 24* | -4 | -6
CC(C)C[C@@H](CN)NC(=O)c1nc[nH]c1C(=O)N[C@@H](Cc1ccccc1)C(=O)CNC[C@H](C)NC(=O)c1nc[nH]c1C(=O)N[C@@H](CC(C)C)C(=O)O | 9 | -2 | 21* | -2 | 1
CCCc1nc2c(C)cc(Br)cn2c1Cc1ccc(C)cc1 | 7 | -4 | 22* | -14 | 5
N#Cc1ccc(-c2nc3ccc(Br)cn3c2Cc2ccccc2)cc1 | 7 | -5 | 22* | -27 | -5
CN(CCCNC(=O)CCCOc1cc(=O)n(C)c2ccccc12)Cc1ccccc1 | -3 | 4 | -1 | -2 | -6
CC(=O)c1cc(-c2cc3ccccc3o2)c(=O)n2c1CCC2 | 0 | -1 | -5 | · | 9
CCOC(=O)CC1C(=O)NCCN1C(=O)c1sc2ccccc2c1Cl (configuration not stated) | 1 | 1 | -3 | 0 | 9
c1ccc2sc(-c3csc4c3CCNC4)nc2c1 | -4 | -2 | -13 | · | 3
CCOC(=O)C1(C)CCCN1C(=O)c1cc(F)ccc1C (configuration not stated) | 2 | 1 | 0 | 0 | 2
O=C(c1cncc(Br)c1)N1CCN(S(=O)(=O)c2ccc3ccccc3c2)CC1 | -1 | 23* | 4 | 4 | 9
CC(=O)N1CCN(C(=O)c2cc(C)oc2C)CC1 | 2 | -4 | -1 | 1 | -2
O=C(CSc1nncs1)N1CCN(C(=O)c2ccco2)CC1 | 3 | -2 | 37* | -1 | 2
CC(=O)Nc1ccc(NC2=C/C(=N/S(=O)(=O)c3cccs3)c3ccccc3C2=O)cc1 | -6 | 50* | 3 | 4 | 77*
O=C(c1ccccc1)N1CCC(=O)N1c1ccccc1 | 1 | -2 | 37* | 0 | -3
O=C(NCc1ccccn1)C1Nc2ccc(OC(F)(F)F)cc2C2C=CCC12 (configuration not stated) | 2 | 1 | -7 | 5 | 11
Cc1ccc(-c2nc3ccc(Br)cn3c2Cc2ccccc2)cc1 | 4 | -1 | 19 | 4 | 8
COc1ccc2[nH]c3nc(SC(C)C)nnc3c2c1 | -4 | 0 | 54* | -2 | 0
CC(c1ccccc1)N1CC[C@H]2C=CC[C@@H](C(=O)Nc3cccc(Cl)c3)[C@H]2C1=O (some centres not stated) | 2 | -1 | 3 | · | 1
Cc1cc(C(=O)COC(=O)c2cccc(O)c2)c(C)n1C1CC1 | 1 | 4 | 27* | 1 | -6
Cc1csc(=O)n1CC(=O)OCc1nnc(-c2ccccc2)o1 | -3 | -4 | -1 | 3 | -3
COc1ccc(-c2nc(=S)c3c(n2Cc2cccnc2)CC(C)(C)OC3)cc1 | 10 | 0 | 24* | 0 | 8
O=C(c1ccc(F)cc1)C1CCN(C(=O)c2ccncc2)CC1 | -6 | 0 | 80* | 1 | 7
CCOC(=O)c1cc(NC(=O)Cc2ccc(S(=O)(=O)N3CCOCC3)s2)cc(C(=O)OCC)c1 | 9 | 2 | 26* | 4 | -4
SMILES | MBD2 inh | LEDGF integ inh | UHRF1 binding | Rin1-Abl PPI inh | TDP2 absorb
COc1ccc(S(=O)(=O)N2CCC(C(=O)Nc3nccs3)CC2)cc1 | -4 | -2 | 30* | -4 | 0
CCCC(=O)Nc1cc(S(=O)(=O)N2CCCCC2)ccc1N1CCOCC1 | 4 | 4 | 21* | 2 | -25
C[C@@H]1[C@@H](c2ccccc2)OC(O)([C@H](Cc2ccccc2)NC(=O)OC(C)(C)C)CN1C (some centres not stated) | 2 | 0 | -1 | · | -2
O=C(/C=C/c1ccc(Cl)cc1)N1CCN(CCN2C(=O)c3cccc4cccc(c34)C2=O)CC1 | -2 | -1 | 31* | 0 | -8
CC(=O)c1c(C)n(-c2ccccc2)c2ccc(OCC(O)CN3CCOCC3)cc12 (configuration not stated) | 0 | -4 | 83* | -1 | -1
COc1cc(C(=S)N2CCOCC2)cc(OC)c1OC(=O)c1ccc(F)cc1 | 3 | -4 | 1 | 1 | -5
O=C1[C@@H](Oc2ccccc2)[C@@H](c2ccccc2)N1c1ccccc1 | 11 | 1 | 22* | 1 | 1
CSc1nc(COC(=O)NC(C)C)c(COC(=O)NC(C)C)n1Cc1ccccc1 | 1 | 3 | -2 | 0 | -1
Cc1noc(C)c1C(=O)NC1=NCCS1 | -2 | 3 | -1 | 3 | -4
CN(Cc1ccccc1)C(=O)[C@@H]1CCCN1 | -3 | 3 | -3 | · | 6
COc1cc(C(=O)OCC(=O)Nc2c(C)n(C)n(-c3ccccc3)c2=O)c([N+](=O)[O-])cc1OC | 2 | 6 | 32* | 0 | 0
CN(CC(=O)Nc1ccc(F)cc1)C(=O)c1cn(-c2ccccc2)nc1-c1cccs1 | 3 | -2 | -1 | -2 | 1
Cc1ccc(S(=O)(=O)N2CCOCC2)c2nsnc12 | 0 | -1 | 1 | -2 | -1
Cc1ccc(/C=N/NC(=O)c2nnn(-c3nonc3N)c2CN(C)C)o1 | 3 | -3 | 0 | 1 | 6
Cn1nc(-c2ccc(Cl)cc2)cc1NC(=O)Nc1ccccc1 | 2 | -2 | -2 | 1 | -9
CN(CC(=O)Nc1cccc(F)c1)C(=O)c1cn(-c2ccccc2)nc1-c1ccccc1 | 4 | -2 | 24* | -2 | 2
O=C(CN1CCN(Cc2ccccc2)CC1)N/N=C\c1ccccc1[N+](=O)[O-] | -5 | 7 | -4 | · | -12
CN(c1cccc(NC(=O)c2ccc(C(C)(C)C)cc2)c1)S(C)(=O)=O | 3 | 2 | 23* | -1 | -3
